Laboratory results taken from ChEMBL document CHEMBL3102822, “Synthesis, biological evaluation and molecular docking studies of benzyloxyacetohydroxamic acids as LpxC inhibitors” (Bioorg Med Chem, 2014).
Activity calls are given as the source filed them. No cut-off for these calls is given here.

How the values were obtained:
[1] = tested on: Escherichia coli; experiment: Antimicrobial activity against Escherichia coli BL21(DE3) at 10 mM after overnight incubation by agar disc diffusion method; assay type: functional; conditions: read-out: DIZ
Procedure, shortened: (§1)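 Strains grown overnight in LB broth at 37 °C, 200 rpm; 150 µL overnight suspension spread on LB agar. 15 µL of compound (10 mM stock in DMSO) applied to 6 mm filter paper discs; DMSO negative and CHIR-090 positive controls. Plates incubated overnight at 37 °C; zone of inhibition diameter measured, mean ± SD of three independent experiments.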

[2] = tested on: Escherichia coli; experiment: Antimicrobial activity against Escherichia coli D22 at 10 mM after overnight incubation by agar disc diffusion method; assay type: functional; conditions: read-out: DIZ; procedure, shortened: as §1
[3] = target: T1, UDP-3-O-acyl-N-acetylglucosamine deacetylase (Escherichia coli K-12, UniProt P0A725); experiment: Inhibition of Escherichia coli LpxC using UDP-3-O-[(R)-3-hydroxymyristoyl]-N-acetylglucosamine as substrate incubated for 30 mins prior to enzyme addition by fluorescence assay
T1 sequence (P0A725 whole entry): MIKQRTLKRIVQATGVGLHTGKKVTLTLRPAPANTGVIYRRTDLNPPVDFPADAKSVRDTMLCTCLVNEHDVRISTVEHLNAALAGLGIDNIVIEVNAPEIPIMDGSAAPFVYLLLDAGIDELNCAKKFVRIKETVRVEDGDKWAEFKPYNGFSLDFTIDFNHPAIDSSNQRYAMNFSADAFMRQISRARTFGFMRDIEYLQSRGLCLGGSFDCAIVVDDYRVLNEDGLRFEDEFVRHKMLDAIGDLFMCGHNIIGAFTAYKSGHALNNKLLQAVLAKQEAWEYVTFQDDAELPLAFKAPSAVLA

[4] = target: T2, UDP-3-O-acyl-N-acetylglucosamine deacetylase (Escherichia coli K-12) (UniProt P0A725); experiment: Inhibition of Escherichia coli LpxC using UDP-3-O-[(R)-3-hydroxymyristoyl]-N-acetylglucosamine as substrate up to 200 uM incubated for 30 mins prior to enzyme addition by fluorescence assay
T2 sequence (whole entry): T1 sequence (P0A725 whole entry)
Procedure, shortened: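 Purified E. coli LpxC (stored in 50 mM Bis/Tris pH 6.0, 150 mM NaCl). 40 mM MES pH 6.0 with 25 µM substrate, 80 µM DTT, 0.02% Brij 35; inhibitors in DMSO, 0.2 nM–200 µM, 30 min at 37 °C shaking before adding 500 ng enzyme. Stopped with NaOH, neutralized with acetic acid; product derivatized with o-phthaldialdehyde-2-mercaptoethanol in borax, fluorescence ex 340/em 460 nm. IC50 converted to Ki by Cheng-Prusoff (KM 4 µM); mean ± SD, n=3.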

IC50 [3] [µM] | inhibition [4] | SMILES | zone of inhibition at 10000 µM [1] [mm] | zone of inhibition at 10000 µM [2] [mm] | Ki [3] [µM]
> 200 | – | O=C(CO[C@H](CO)c1ccccc1)NO | < 6 | < 6 | –
> 200 | – | C[Si](C)(C)C#Cc1ccc([C@H](CO)OCC(=O)NO)cc1 | 7.1 | 7.2 | –
> 200 | – | O=C(CO[C@@H](CO)c1ccc(Br)cc1)NO | < 6 | < 6 | –
> 200 | inactive | C[Si](C)(C)C#Cc1ccc([C@@H](CO)OCC(=O)NO)cc1 | < 6 | 7.5 | –
> 200 | – | O=C(CO[C@@H](CO)c1ccccc1)NO | < 6 | < 6 | –
> 200 | – | C#Cc1ccc([C@H](CO)OCC(=O)NO)cc1 | < 6 | < 6 | –
> 200 | inactive | O=C(CO[C@H](CO)c1ccc(Br)cc1)NO | < 6 | < 6 | –
> 200 | – | O=C(NO)[C@H]1O[C@@H](c2ccc(C#Cc3ccc(CN4CCOCC4)cc3)cc2)[C@@H](O)[C@H]1O | < 6 | 13.1 | –

Second part, the compound before the results:

SMILES | IC50 [3] [µM] | inhibition [4] | zone of inhibition at 10000 µM [1] [mm] | zone of inhibition at 10000 µM [2] [mm] | Ki [3] [µM]
O=C(COCc1ccc(C#Cc2ccccc2)cc1)NO | > 200 | – | 10.6 | 13.2 | –
C#Cc1ccc([C@@H](CO)OCC(=O)NO)cc1 | > 200 | inactive | < 6 | < 6 | –
O=C(NO)[C@H](CO)O[C@H](CO)c1ccc(C#Cc2ccc(CN3CCOCC3)cc2)cc1 | 2.6 | – | 9 | 20.8 | 0.358
O=C(CO[C@@H](CO)c1ccc(C#Cc2ccc(CN3CCOCC3)cc2)cc1)NO | 198 | – | 8.7 | 12.3 | 27.3
O=C(CO[C@H](CO)c1ccc(C#Cc2ccccc2)cc1)NO | 0.48 | – | 9.5 | 20.5 | 0.066
O=C(CO[C@H](CO)c1ccc(C#Cc2ccc(CN3CCOCC3)cc2)cc1)NO | 0.69 | – | 13.4 | 21.2 | 0.095
C[C@@H](O)[C@H](NC(=O)c1ccc(C#Cc2ccc(CN3CCOCC3)cc2)cc1)C(=O)NO | – | – | 24.6 | 30.3 | –
O=C(CO[C@@H](CO)c1ccc(C#Cc2ccccc2)cc1)NO | 31.6 | – | 9.1 | 13 | 4.4
O=C(COCc1ccc(C#Cc2ccc(CN3CCOCC3)cc2)cc1)NO | 10.5 | – | 16.5 | 20.3 | 1.45
